The values that follow come from ChEMBL document CHEMBL1148007, “Synthesis of new S-derivatives of clubbed triazolyl thiazole as anti-Mycobacterium tuberculosis agents” (Bioorg Med Chem, 2007).

For orientation: MIC means the least concentration at which growth counts as inhibited.

The subject of series [1] is Mycobacterium tuberculosis. Kind of series: Antitubercular activity against Mycobacterium tuberculosis H37Rv by MABA assay. Format: functional. Summed up:
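Actives re-tested at lower concentrations against H37Rv (ATCC 27294) in BACTEC 12B medium by Microplate Alamar Blue Assay. MIC taken as lowest concentration giving […] fluorescence reduction versus controls; rifampin reference.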
For orientation: Resazurin is reduced to fluorescent resorufin, in cell work by metabolically active cells.

Series [2] has as its system Mycobacterium tuberculosis. Kind of series: Antitubercular activity against Mycobacterium tuberculosis H37Rv at 6.25 ug/mL by MABA assay. Format: functional. The settings on record: read-out: GI. Summed up:
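Primary screen against M. tuberculosis H37Rv (ATCC 27294) in BACTEC 12B medium by broth microdilution Microplate Alamar Blue Assay; fluorescent compounds run instead in BACTEC 460 radiometric system. Compounds above 95% inhibition counted active.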

The test system of series [3] is Staphylococcus aureus. Kind of series: Antibacterial activity against Staphylococcus aureus at 50 to 100 uM after 24 hrs by well diffusion method. It is filed as functional. Summed up:
(§1)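 Nutrient agar plates with 10 mm wells cut by cork borer; 24-h subcultured bacteria swabbed on. Compounds dissolved in chloroform, 50 to 100 μM added to wells, gentamycin as standard. Incubated 24 h at 24–28 °C; inhibition zone diameter measured and converted to percent inhibition.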

Series [4] relates to Escherichia coli. Kind of series: Antibacterial activity against Escherichia coli at 50 to 100 uM after 24 hrs by well diffusion method. It is filed as functional. An outline of the steps:
as §1
Background: Agar diffusion results depend on both activity and mobility in agar.

Series [5] relates to Pseudomonas aeruginosa. Kind of series: Antibacterial activity against Pseudomonas aeruginosa at 50 to 100 uM after 24 hrs by well diffusion method. Format: functional. An outline of the steps:
as §1

The test system of series [6] is Salmonella typhi. The experiment in a line: Antibacterial activity against Salmonella typhi at 50 to 100 uM after 24 hrs by well diffusion method. Format: functional, Salmonella enterica subsp. enterica serovar Typhi. Also on record: unit not given here. Summed up: as §1
Series [7] can be described thus: Cytotoxicity against Vero-C1008 cells at 6.25 to 50 ug/mL by neutral red uptake assay. It is filed as cell-based. The following applies: chlorocebus sabaeus. Summed up:
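Vero-C-1008 cells exposed to 6.25 to 50 μg/mL compound; viability read by neutral red uptake.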

The compound `O=C(CCl)Nc1nc(Cc2nnc(S)n2NC(=O)c2cccc([N+](=O)[O-])c2)cs1` returned an MIC in series [1] of 6.25 µM. The inhibition of growth at 6.25 µg/mL in series [2] came to 96%. The inhibition zone in series [3] came out at 22 mm; in series [4], 20 mm; in series [5] it was 22 mm. This compound gave an Inhibition in series [6] of 16. Moreover, the Activity entry in series [7] is “Non-toxic”.

As to `NNC(=O)CSc1nnc(Cc2csc(NC(=O)CCl)n2)n1NC(=O)c1cccc([N+](=O)[O-])c1`, the MIC in series [1] amounted to 6.25 µM. In series [2], the inhibition of growth at 6.25 µg/mL came out at 96%. For the same compound, the inhibition zone was found to be 29 mm in series [3], 19 mm in series [4] and 20 mm in series [5]. Also, the Inhibition in series [6] amounted to 18. Further, the Activity result in series [7] is “Non-toxic”.

For `O=C(CSc1nnc(Cc2csc(NC(=O)c3ccccc3)n2)n1NC(=O)c1ccc(Cl)cc1)N/N=C/c1ccccc1`, in series [1], the MIC came out at 3.13 µM. Further, in series [2], the inhibition of growth at 6.25 µg/mL was 96%. Also, the inhibition zone was 21 mm in series [3], 23 mm in series [4] and 24 mm in series [5]. This compound also showed an Inhibition in series [6] of 21. Also, the Activity entry in series [7] was “Non-toxic”.

In turn, `O=C(CCl)Nc1nc(Cc2nnc(S)n2NC(=O)c2ccc(Cl)cc2)cs1` showed an MIC in series [1] of 6.25 µM. The inhibition of growth at 6.25 µg/mL in series [2] came out at 96%. Further, the inhibition zone in series [3] was found to be 20 mm; in series [4] it was 18 mm; in series [5] it was 20 mm. The same compound yielded an Inhibition in series [6] of 14. For the same compound, the Activity entry in series [7] is listed as “Non-toxic”.

In series [1], `COC(=O)CSc1nnc(Cc2csc(NC(=O)c3ccccc3)n2)n1NC(=O)c1cccc([N+](=O)[O-])c1` had an MIC of under 6.25 µg/mL. For the same compound, the inhibition zone in series [3] amounted to 22 mm; in series [4], 24 mm; in series [5] it was 11 mm. Moreover, the Inhibition in series [6] is given as 24. Moreover, in series [7], the Activity entry is “Non-toxic”.

Consider `CC(=O)NNC(=O)CSc1nnc(Cc2csc(NC(=O)c3ccccc3)n2)n1NC(=O)c1cccc([N+](=O)[O-])c1`, for which, in series [1], the MIC was under 6.25 µg/mL. Besides, the inhibition zone in series [3] is 20 mm; in series [4] it was 14 mm; in series [5] it was 18 mm. The Inhibition in series [6] is 12. In series [7], the Activity result is on record as “Non-toxic”.

Compound `CC(=O)NNC(=O)CSc1nnc(Cc2csc(NC(C)=O)n2)n1NC(=O)c1cccc([N+](=O)[O-])c1` returned an MIC in series [1] of under 6.25 µg/mL. The inhibition zone in series [3] was determined as 33 mm; in series [4], 30 mm; in series [5] it was 34 mm. The same compound returned an Inhibition in series [6] of 29. The Activity entry in series [7] is recorded as “Non-toxic”.

The compound `Nn1c(S)nnc1CSc1nnc(Cc2csc(NC(=O)c3ccccc3)n2)n1NC(=O)c1ccc(Cl)cc1` gave an MIC in series [1] of under 6.25 µg/mL. The inhibition zone in series [3] came to 26 mm; in series [4], 20 mm; in series [5] it was 19 mm. This compound also yielded an Inhibition in series [6] of 19. The Activity entry in series [7] is given as “Non-toxic”.

In series [1], `CC(=O)NNC(=O)CSc1nnc(Cc2csc(NCCC(=O)O)n2)n1NC(=O)c1cccc([N+](=O)[O-])c1` yielded an MIC of under 6.25 µg/mL. For the same compound, the inhibition zone worked out at 24 mm in series [3], 14 mm in series [4] and 10 mm in series [5]. The same compound registered an Inhibition in series [6] of 14. Moreover, the Activity entry in series [7] is recorded as “Non-toxic”.

The compound `Nn1c(S)nnc1Cc1csc(NCCC(=O)O)n1` showed an MIC in series [1] of under 6.25 µg/mL. Besides, the inhibition zone in series [3] is 25 mm; in series [4] it was 20 mm; in series [5], 22 mm. The compound also yielded an Inhibition in series [6] of 16. Also, the Activity result in series [7] is reported as “Non-toxic”.

Compound `Nn1c(S)nnc1CSc1nnc(Cc2csc(NCCC(=O)O)n2)n1NC(=O)c1cccc([N+](=O)[O-])c1` returned an MIC in series [1] of under 6.25 µg/mL. Moreover, the inhibition zone in series [3] amounted to 26 mm; in series [4], 17 mm; in series [5], 28 mm. The compound also yielded an Inhibition in series [6] of 18. Moreover, the Activity result in series [7] is given as “Non-toxic”.

For `CC(=O)NNC(=O)CSc1nnc(Cc2csc(NC(C)=O)n2)n1NC(=O)c1ccc(Cl)cc1`, the MIC in series [1] was under 6.25 µg/mL. Moreover, the inhibition zone was 27 mm in series [3], 20 mm in series [4] and 19 mm in series [5]. Also, the Inhibition in series [6] turned out to be 23. In addition, the Activity entry in series [7] is on record as “Non-toxic”.

The compound `O=C(O)CCNc1nc(Cc2nnc(SCSc3nnc(Cc4csc(NCCC(=O)O)n4)n3NC(=O)c3cccc([N+](=O)[O-])c3)n2NC(=O)c2cccc([N+](=O)[O-])c2)cs1` displayed an MIC in series [1] of under 6.25 µg/mL. For the same compound, the inhibition zone came out at 25 mm in series [3], 21 mm in series [4] and 26 mm in series [5]. The compound also showed an Inhibition in series [6] of 18. For the same compound, the Activity entry in series [7] is reported as “Non-toxic”.

Compound `NNC(=O)CSc1nnc(Cc2csc(NCCC(=O)O)n2)n1NC(=O)c1cccc([N+](=O)[O-])c1` displayed an MIC in series [1] of under 6.25 µg/mL. The inhibition zone in series [3] is 24 mm; in series [4], 16 mm; in series [5] it was 28 mm. This compound had an Inhibition in series [6] of 21. In addition, the Activity result in series [7] is on record as “Non-toxic”.

Turning to `O=C(CSc1nnc(Cc2csc(NC(=O)c3ccccc3)n2)n1NC(=O)c1cccc([N+](=O)[O-])c1)NNC(=O)c1ccccc1`, the MIC in series [1] was under 6.25 µg/mL. Also, the inhibition zone in series [3] amounted to 18 mm; in series [4], 14 mm; in series [5], 12 mm. In addition, in series [6], the Inhibition was found to be 12. In addition, in series [7], the Activity result is recorded as “Non-toxic”.

The compound `CC(=O)Nc1nc(Cc2nnc(SCc3nnc(S)n3N)n2NC(=O)c2cccc([N+](=O)[O-])c2)cs1` returned an MIC in series [1] of under 6.25 µg/mL. Besides, the figures for the inhibition zone in series [3], in series [4] and in series [5] were 18 mm, 21 mm and 13 mm, respectively. In series [6], this compound gave an Inhibition of 18. Besides, the Activity entry in series [7] was “Non-toxic”.

With `COC(=O)CSc1nnc(Cc2csc(NC(=O)CCl)n2)n1NC(=O)c1ccc(Cl)cc1`, the MIC in series [1] was under 6.25 µg/mL. Moreover, the values for the inhibition zone in series [3], in series [4] and in series [5] were 18 mm, 10 mm and 16 mm, respectively. In addition, the Inhibition in series [6] was 12. For the same compound, the Activity result in series [7] is on record as “Non-toxic”.

As for `O=C(Nc1nc(Cc2nnc(SCSc3nnc(Cc4csc(NC(=O)c5ccccc5)n4)n3NC(=O)c3cccc([N+](=O)[O-])c3)n2NC(=O)c2cccc([N+](=O)[O-])c2)cs1)c1ccccc1`, the MIC in series [1] was under 6.25 µg/mL. Also, the inhibition zone in series [3] worked out at 26 mm; in series [4], 24 mm; in series [5], 24 mm. In series [6], this compound gave an Inhibition of 19. Besides, in series [7], the Activity entry is given as “Non-toxic”.

As to `O=C(CSc1nnc(Cc2csc(NC(=O)CCl)n2)n1NC(=O)c1ccc(Cl)cc1)NNC(=O)c1ccccc1`, the MIC in series [1] was under 6.25 µg/mL. Besides, the inhibition zone is 21 mm in series [3], 21 mm in series [4] and 26 mm in series [5]. The compound also registered an Inhibition in series [6] of 20. Besides, the Activity result in series [7] is “Non-toxic”.

`Nn1c(S)nnc1CSc1nnc(Cc2csc(NC(=O)CCl)n2)n1NC(=O)c1cccc([N+](=O)[O-])c1` displayed an MIC in series [1] of under 6.25 µg/mL. In addition, the inhibition zone in series [3] amounted to 20 mm; in series [4], 18 mm; in series [5], 26 mm. Also, the Inhibition in series [6] turned out to be 21. In series [7], the Activity entry is “Non-toxic”.
